In ChEMBL document CHEMBL1125144, “5-[(Aminoalkyl)amino]imidazo[4,5,1-de]acridin-6-ones as a novel class of antineoplastic agents. Synthesis and biological activity” (J Med Chem, 1990):
“And” between values parts separate entries of the source, which are not always exact repeats. Equal values may be shown once.

Columns and labels:
P388 [1] = test: In vivo antitumor activity was determined against P 388 leukemia cells implanted (ip) in BDF1 mice at a dose of 75 mg/kg; assay type: functional, Mus musculus
In short: (§1)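 Groups of eight BDF1 mice received 10⁶ P388 cells ip on day 0. Control groups of 18 mice received saline. Read-out is T/C (%). T/C ≤85% is scored toxic and ≥125% significant activity. Some doses were repeated in an independent multidose assay.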

HeLa = test: In vitro cytotoxic activity against HeLaS3 cells in tissue culture was determined; assay type: functional, cell-based; settings: Homo sapiens
In short: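 HeLa S3 cells grown in tissue culture. Read-out is the concentration giving 50% inhibition. Significant cytotoxicity is defined as 50% inhibition at <1 µg/mL. Values are the mean of three independent experiments.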

P388 [2] = test: In vivo antitumor activity was determined against P 388 leukemia cells implanted (ip) in BDF1 mice at a dose of 150 mg/kg; assay type: functional, Mus musculus; in short: as §1
P388 [3] = test: In vivo antitumor activity was determined against P 388 leukemia cells implanted (ip) in BDF1 mice at a dose of 25 mg/kg; assay type: functional, Mus musculus; in short: as §1
P388 [4] = test: In vivo antitumor activity was determined against P 388 leukemia cells implanted (ip) in BDF1 mice at a dose of 50 mg/kg; assay type: functional, Mus musculus; in short: as §1
P388 [5] = test: In vivo antitumor activity was determined against P 388 leukemia cells implanted (ip) in BDF1 mice at a dose of 100 mg/kg; assay type: functional, Mus musculus; in short: as §1
P388 [6] = test: In vivo antitumor activity was determined against P 388 leukemia cells implanted (ip) in BDF1 mice at a dose of 75; assay type: functional, Mus musculus; in short: as §1
P388 [7] = test: In vivo antitumor activity was determined against P 388 leukemia cells implanted (ip) in BDF1 mice a dose of 75 mg/kg; assay type: functional, Mus musculus; in short: as §1
P388 [8] = test: In vivo antitumor activity was determined against P 388 leukemia cells implanted (ip) in BDF1 mice at a dose of 60 mg/kg; assay type: functional, Mus musculus; in short: as §1
P388 [9] = test: In vivo antitumor activity was determined against P 388 leukemia cells implanted (ip) in BDF1 mice at a dose of 90 mg/kg; assay type: functional, Mus musculus; in short: as §1
P388 [10] = test: In vivo antitumor activity was determined against P 388 leukemia cells implanted (ip) in BDF1 mice at a dose of 175 mg/kg; assay type: functional, Mus musculus; in short: as §1
P388 [11] = test: In vivo antitumor activity was determined against P 388 leukemia cells implanted (ip) in BDF1 mice at a dose of 30 mg/kg; assay type: functional, Mus musculus; in short: as §1

| Compound | IC50 (HeLa) | also measured |
| --- | --- | --- |
| CCCCCCCCc1nc2ccc(NCCN(C)C)c3c(=O)c4ccccc4n1c23.Cl.Cl | 0.2 µg/mL | T/C (P388 [1]): <85% |
| CC(C)c1nc2ccc(NCCN(C)C)c3c(=O)c4ccccc4n1c23.Cl.Cl | 0.37 µg/mL | T/C (P388 [2]): 166% |
| CN(C)CCCNc1ccc(N)c2nc3ccccc3c(O)c12.Cl.Cl | 0.25 µg/mL | T/C (P388 [3]): <85% |
| CN(C)CCNc1ccc2nc(-c3ccccc3)n3c4ccccc4c(=O)c1c23.Cl.Cl | 0.43 µg/mL | T/C (P388 [4]): 150% |
| CN(C)CCCCCNc1ccc2ncn3c4ccccc4c(=O)c1c23.Cl.Cl | 0.5 µg/mL | T/C (P388 [5]): 110% |
| CN(C)CCCNc1ccc([N+](=O)[O-])c2nc3ccccc3c(O)c12.Cl | 0.04 µg/mL | T/C (P388 [5]): 189%; T/C (P388 [6]): 190% |
| CN(C)CCNc1ccc(N)c2nc3ccccc3c(O)c12.Cl.Cl | 2.93 µg/mL | T/C (P388 [5]): <85% |
| CC(=O)Nc1ccc(NCCN(C)C)c2c(O)c3ccccc3nc12.Cl.Cl | > 5 µg/mL | T/C (P388 [7]): 137% |
| CN(C)CCNc1ccc2ncn3c4ccccc4c(=O)c1c23.Cl.Cl | 0.06 µg/mL | T/C (P388 [3]; 25 mg/kg): 180% and 188% |
| CN(C)CCNc1ccc([N+](=O)[O-])c2nc3ccccc3c(O)c12.Cl | 0.15 µg/mL | T/C (P388 [4]): 185%; T/C (P388 [3]; 25 mg/kg): 160% and 166% |
| CN(C)CCCCCNc1ccc([N+](=O)[O-])c2nc3ccccc3c(O)c12.Cl | 0.13 µg/mL | T/C (P388 [8]): 144% |
| CN(C)CCCNc1ccc2ncn3c4ccccc4c(=O)c1c23.Cl.Cl | 0.15 µg/mL | T/C (P388 [5]; 100 mg/kg): 133% and 120% |
| CC(=O)Nc1ccc(NCCCN(C)C)c2c(O)c3ccccc3nc12.Cl.Cl | > 5 µg/mL |  |
| Cc1nc2ccc(NCCN(C)C)c3c(=O)c4ccccc4n1c23.Cl.Cl | 0.05 µg/mL | T/C (P388 [4]; 50 mg/kg): 190% and 230% |
| CCc1nc2ccc(NCCN(C)C)c3c(=O)c4ccccc4n1c23.Cl.Cl | 0.11 µg/mL | T/C (P388 [5]): 200% |
| Cc1nc2ccc(NCCCN(C)C)c3c(=O)c4ccccc4n1c23.Cl.Cl | 0.11 µg/mL | T/C (P388 [2]): 122% |
| CCc1nc2ccc(NCCCN(C)C)c3c(=O)c4ccccc4n1c23.Cl.Cl | 0.25 µg/mL | T/C (P388 [9]): 130% |
| CCCc1nc2ccc(NCCN(C)C)c3c(=O)c4ccccc4n1c23.Cl.Cl | 0.2 µg/mL | T/C (P388 [10]): 211% and 233% |
| CN(C)CCCCCNc1ccc(N)c2nc3ccccc3c(O)c12.Cl.Cl | 1.05 µg/mL |  |
| CN(C)CCCNc1ccc2nc(-c3ccccc3)n3c4ccccc4c(=O)c1c23.Cl.Cl | 0.28 µg/mL | T/C (P388 [11]): 110% |
